Screens as filed in PubChem BioAssay.
STAT3 blocker – reduces IL-6 driven STAT3 reporter signal; U3A cells, IL-6 STAT3-luciferase reporter, luminescence; host cell line lacks STAT1; inhibition, % at 5.5 µM; 190,000 compounds, 0.89% hits; AID 862;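 active = inhibition above the mean inhibition across all screened compounds plus 3 SD, cut at about 44% in these data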
FLuc act counter – firefly luciferase counter-screen for stimulation assays; AID 1027; 200,000 tested, under 10 active; ATPlite luciferase biochemical, luminescence, 10 min; 0 = ATP-free wells, 1 = DMSO control; P08659; activation factor at 10 µM;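 active = luciferase activation factor, scaled between plate controls, of at least 2 with compound at 10 µM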
Target sequence (P08659 whole entry, looked up): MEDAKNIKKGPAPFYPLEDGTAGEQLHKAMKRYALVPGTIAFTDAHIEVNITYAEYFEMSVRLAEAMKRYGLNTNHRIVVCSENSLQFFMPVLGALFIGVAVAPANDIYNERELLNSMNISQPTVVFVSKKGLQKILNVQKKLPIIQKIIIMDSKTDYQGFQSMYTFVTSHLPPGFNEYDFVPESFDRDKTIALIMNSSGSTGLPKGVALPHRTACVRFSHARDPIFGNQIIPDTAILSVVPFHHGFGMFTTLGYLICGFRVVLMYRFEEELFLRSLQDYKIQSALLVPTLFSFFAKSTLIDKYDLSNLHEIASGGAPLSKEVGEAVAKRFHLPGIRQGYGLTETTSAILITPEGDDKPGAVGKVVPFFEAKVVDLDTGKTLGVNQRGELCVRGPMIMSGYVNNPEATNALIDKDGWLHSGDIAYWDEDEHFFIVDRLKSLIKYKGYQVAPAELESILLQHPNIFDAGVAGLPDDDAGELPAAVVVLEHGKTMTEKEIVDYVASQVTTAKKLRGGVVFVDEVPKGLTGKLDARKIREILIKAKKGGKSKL
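Material: luciferase plus luciferin reagent, cell-free. Medium: PBS buffer for ATP. Also added: ATP substrate, dispensed from a 10.24 µM working solution in PBS. Doses: test compounds dosed from 2 mM stocks in 100% DMSO. Incubation: 10 min post-reagent at room temperature. Technique: light output (luminescence). Read-out basis: luminescence gain marking luciferase activators.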
STAT1 act – STAT1 signaling activation; activation (% of control), % at 5.5 µM; NIH 3T3 STAT1-luciferase reporter, IFN-gamma, luminescence; 100% = IFN-gamma alone, no compound; 200,000 compounds, 2.6% hits;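 active = activation above the screen-wide mean activation plus 3 SD, cut at about 130% in these data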
STAT1 blocker – inhibitors of IFN-gamma induced STAT1 signaling; NIH 3T3 STAT1-luciferase reporter, luminescence; inhibition, % at 5.5 µM; 200,000 compounds, 0.35% hits;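 active = inhibition above a set limit, the mean inhibition across all tested compounds plus 3 SD, cut at about 34% in these data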
FLuc inhib CS – Photinus pyralis luciferase inhibition counter-screen | ATPLite firefly luciferase biochemical luminescence, 10 min | P08659 | AID 1006 | 200,000 compounds, 1.5% hits | inhibition, % at 10 µM;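 active = inhibition above about 50% when tested at 10 µM, limit read from the data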
STAT3 activator – increases IL-6 driven STAT3 reporter signal. U3A cells, IL-6 STAT3-luciferase reporter, luminescence; 100% = signal with IL-6 EC80 alone. activation (% of control), % at 5.6 µM. 190,000 compounds, 0.91% hits. AID 871;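 active = activation above the screen-wide mean of compound activation plus 3 SD, cut at about 130% in these data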
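Material: human STAT1-deficient U3A cells with stable STAT3-luciferase reporter / Probe or stimulus: IL-6 stimulus at 33 ng/mL final / Schedule: 1 h compound pre-exposure, 6 h IL-6 stimulation, 37 °C / Technique: luminescence / Read-out basis: percent of IL-6-only median luminescence / Control set: IL-6-only high control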
STAT1 activ conf – STAT1 activation, confirmation assay. NIH 3T3 STAT1-luciferase reporter, IFN-gamma potentiation, luminescence; 100% = IFN-gamma EC80 alone, no compound. activation (% of control), % at 5.7 µM. 1,200 compounds, 97% hits. shares compounds with STAT1 act;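 active = activation above a set limit carried over from the earlier primary STAT1 screen, cut at about 140% in these data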
NFkB act – NF-kappaB activation in STAT1 activator counter-screen; AID 1306; 1,200 compounds, 43% hits; activation (% of control), % at 5.7 µM; HEK293T NF-kB luciferase reporter, TNF-alpha stimulated, luminescence; 100% = TNF-alpha with vehicle only; shares compounds with STAT1 act;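 active = activation above the mean of solvent-only control wells plus 3 SD, set per campaign, cut at about 130% in these data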;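 also: TNF-alpha given at a submaximal dose yielding about 80% of full reporter signal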
STAT3 act 2 – human STAT3 activation in STAT1 activator counter-screen | shares compounds with STAT1 act | U3A cells STAT3-luciferase reporter, IL-6, luminescence; cells lack STAT1; 100 = IL-6 alone, no compound effect | activation (% of control), % at 5.7 µM | 1,200 compounds, 46% hits;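 active = activation above the solvent-only control well mean plus 3 SD, set per plate batch, cut at about 110% in these data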;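 also: higher means more STAT3 reporter activation so hits are non-selective activators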
Numbers stand for hits; i = inactive; nt = no result given. In the library only some 4.9% were active in any assay of this set; here they are far more common.

SMILES	STAT3 blocker	FLuc act counter	STAT1 act	STAT1 blocker	FLuc inhib CS	STAT3 activator	STAT1 activ conf	NFkB act	STAT3 act 2
CN(/N=C/c1ccncc1)c1cnc2ccccc2n1	i	i	152.8	i	56.4	i	195.4	i	123.7
NNC(=O)c1ccc2nc(-c3ccc(Br)cc3)cn2c1	i	i	162	i	i	i	208	i	115
COc1cc(/C=N\n2cnnc2)ccc1OCC(=O)Nc1ccc(C)cc1	i	i	i	i	i	i	nt	nt	nt
CC(=NCc1cccc(Cl)c1)c1nc(-c2ccco2)oc1O	i	i	i	i	i	i	nt	nt	nt
C=CCNC(=O)c1cc(-c2ccc(Br)cc2)on1	i	i	160.3	i	i	i	170.6	i	i
COc1ccc(-c2nc3ccccc3nc2-c2ccccc2)cc1	i	i	i	i	i	i	nt	nt	nt
COc1c(Cl)cnn(-c2ccc(Cl)c(Cl)c2)c1=O	i	i	i	i	i	i	nt	nt	nt
O=C(CC1CCCCC1)Nc1nc2ccccc2s1	i	i	155.0	i	i	i	184.1	133.9	119.7
C=CCN1C=CC(=C/C=C(/C#N)C(=O)OCC)C=C1	i	i	175.3	i	81.7	i	210.1	133.2	117.3
Cc1cccc(Nc2nc(-c3ccc4c(c3)OCCO4)cs2)c1	i	i	158.2	i	i	i	216.7	143.7	i
c1ccc(N2CCN(c3nc4cc5c(cc4s3)OCCO5)CC2)cc1	i	i	158	i	i	i	190	i	i
Cc1cc(C(=O)Nc2sc3c(c2C#N)CCCCC3)cs1	i	i	176.5	i	i	i	254.5	145.6	111.1
Fc1ccc(/C=N/NC2=Nc3cccc4cccc2c34)cc1	i	i	167.4	i	57.9	i	200.5	136.9	152.9
Clc1ccc2nc(N3CCCCC3)sc2c1	i	i	166.0	i	i	i	207.5	137.9	i
Cc1cccc(C(=O)n2c(=S)nc3ccccn32)c1	i	i	192.5	i	91.4	i	430.3	184.9	127.3
O=C(c1ccco1)N1CCN(CCCCOc2ccc(F)cc2)CC1	i	i	i	i	i	i	nt	nt	nt
Cc1ccc2oc(-c3ccc(C)c(NC(=S)NC(=O)c4cccs4)c3)nc2c1	i	i	154	i	i	i	145	i	132
COc1cccc(-c2nc3ccccc3s2)c1	i	i	156	i	75	i	207	i	118
CCN(CC)c1ccc(/C=N/NC(=O)c2ccco2)cc1	i	i	165.4	i	78.6	i	216.9	i	i
COc1ccc(-c2cc(OC)c3ccccc3n2)cc1	i	i	i	i	i	i	nt	nt	nt
COC(=O)c1ccc(N/C(=N/S(=O)(=O)c2ccccc2)c2ccccc2)cc1	i	i	i	i	i	i	nt	nt	nt
O=C(O)c1cc(N/N=C/C=C/c2ccccc2)ccc1Cl	i	i	158	i	i	i	210	152	127
CCn1ncc(NC(=S)Nc2ccc3c(c2)OCO3)c1C(N)=O	i	i	i	i	i	i	nt	nt	nt
Cc1nc2cc(NC(=O)N3c4ccccc4CC3C)ccc2n1C (stereo not given)	i	i	151.2	i	86.0	i	217.9	i	132.2
CCOC(=O)c1ccc(N=C2C(=S)N(c3ccc(C(=O)OCC)cc3)C(=N)N2/N=C/c2ccccc2)cc1	i	i	i	i	i	i	nt	nt	nt
